Test results: ChEMBL document CHEMBL1146073, “A pyridazine series of alpha2/alpha3 subtype selective GABA A agonists for the treatment of anxiety” (J Med Chem, 2006)

Columns and labels:
[1] = Stability in rat assessed as liver microsomal turnover; type: ADME, Microsome; conditions: liver microsomes, read-out: Stability
Summary of the method: (§1)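 Test compound at 1 µM, with diazepam as control, incubated 0.25 h with pooled liver microsomes at 0.5 mg/mL protein. Compound remaining quantified by LC/MS/MS. Turnover is the mean of three determinations.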

[2] = biological target: GABA-A receptor; alpha-2/beta-3/gamma-2 (Homo sapiens) (UniProt P18507+P28472+P47869); assay: Efficacy against recombinant human GABA-Aalpha2 plus beta-3-gamma-2 expressed in L(tk-) cells by whole cell patch clamp method relative to chlordiazepoxide; type: functional, cell-based
Summary of the method: (§2)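 Whole-cell patch clamp on αxβ3γ2 receptors stably expressed in L(tk-) cells, measuring the effect on current evoked by an EC20-equivalent of GABA. Reported relative to full agonist chlordiazepoxide (=1.0), or as direct percent modulation of the EC20 control, with inverse agonism given as percent. Mean of at least four independent experiments.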

[3] = Stability in human assessed as liver microsomal turnover; type: ADME, Microsome; conditions: liver microsomes, read-out: Stability; summary of the method: as §1
[4] = biological target: T1, GABA-A receptor; alpha-3/beta-3/gamma-2 (Homo sapiens, UniProt P18507+P28472+P34903); assay: Displacement of [3H]Ro-151788 from recombinant human GABA-Aalpha3 receptor plus beta3gamma2; type: protein-complex assay
T1 sequence (P18507 whole entry): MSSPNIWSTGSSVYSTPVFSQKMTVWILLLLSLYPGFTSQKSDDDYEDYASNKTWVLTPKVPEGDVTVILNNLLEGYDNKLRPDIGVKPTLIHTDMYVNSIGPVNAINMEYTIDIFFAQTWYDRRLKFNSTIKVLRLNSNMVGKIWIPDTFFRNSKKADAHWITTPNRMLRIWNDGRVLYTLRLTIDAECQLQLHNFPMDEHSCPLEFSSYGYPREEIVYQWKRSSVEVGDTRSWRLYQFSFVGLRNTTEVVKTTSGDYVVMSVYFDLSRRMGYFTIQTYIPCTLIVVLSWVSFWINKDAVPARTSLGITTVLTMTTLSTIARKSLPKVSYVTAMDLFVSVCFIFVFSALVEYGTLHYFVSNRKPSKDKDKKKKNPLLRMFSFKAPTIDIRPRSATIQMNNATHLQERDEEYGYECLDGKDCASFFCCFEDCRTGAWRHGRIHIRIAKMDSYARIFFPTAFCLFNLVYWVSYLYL
T1 sequence (P28472 whole entry): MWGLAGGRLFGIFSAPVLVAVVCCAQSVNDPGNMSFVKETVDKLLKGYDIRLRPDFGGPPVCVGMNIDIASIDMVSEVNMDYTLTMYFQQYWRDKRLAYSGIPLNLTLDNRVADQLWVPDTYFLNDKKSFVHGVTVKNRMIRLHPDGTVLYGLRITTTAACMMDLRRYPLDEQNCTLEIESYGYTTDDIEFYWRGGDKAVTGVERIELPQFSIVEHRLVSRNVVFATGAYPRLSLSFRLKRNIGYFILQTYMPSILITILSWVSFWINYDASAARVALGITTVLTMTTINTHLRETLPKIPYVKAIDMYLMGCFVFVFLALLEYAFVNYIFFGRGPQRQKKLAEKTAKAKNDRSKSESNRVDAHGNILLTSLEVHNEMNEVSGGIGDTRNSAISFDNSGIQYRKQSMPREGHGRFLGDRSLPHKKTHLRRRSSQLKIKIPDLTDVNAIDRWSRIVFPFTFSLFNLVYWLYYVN
T1 sequence (P34903 whole entry): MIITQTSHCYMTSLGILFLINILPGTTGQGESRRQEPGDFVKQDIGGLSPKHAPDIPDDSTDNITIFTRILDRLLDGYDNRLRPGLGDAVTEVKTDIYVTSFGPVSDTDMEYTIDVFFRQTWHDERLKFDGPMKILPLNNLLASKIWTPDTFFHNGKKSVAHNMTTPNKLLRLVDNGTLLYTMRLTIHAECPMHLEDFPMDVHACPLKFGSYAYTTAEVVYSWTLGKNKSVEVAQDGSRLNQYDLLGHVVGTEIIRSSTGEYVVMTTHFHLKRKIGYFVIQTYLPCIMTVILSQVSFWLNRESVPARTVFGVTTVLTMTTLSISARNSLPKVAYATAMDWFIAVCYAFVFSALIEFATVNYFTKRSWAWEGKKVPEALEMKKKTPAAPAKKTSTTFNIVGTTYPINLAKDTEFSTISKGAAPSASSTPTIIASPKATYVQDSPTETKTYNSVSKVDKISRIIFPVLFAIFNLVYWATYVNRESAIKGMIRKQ
Summary of the method: (§3)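 Benzodiazepine-site binding on stably transfected αxβ3γ2 receptors (x = 1, 2, 3 or 5). Inhibition curves run with [3H]Ro15-1788 at roughly twice its Kd. Ki derived by Cheng-Prusoff equation. Mean of three to six determinations.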

[5] = biological target: T2, GABA-A receptor; alpha-1/beta-3/gamma-2 (Homo sapiens, UniProt P14867+P18507+P28472); assay: Displacement of [3H]Ro-151788 from recombinant human GABA-Aalpha1 receptor plus beta3gamma2; type: protein-complex assay; summary of the method: as §3
T2 sequence (P14867 whole entry): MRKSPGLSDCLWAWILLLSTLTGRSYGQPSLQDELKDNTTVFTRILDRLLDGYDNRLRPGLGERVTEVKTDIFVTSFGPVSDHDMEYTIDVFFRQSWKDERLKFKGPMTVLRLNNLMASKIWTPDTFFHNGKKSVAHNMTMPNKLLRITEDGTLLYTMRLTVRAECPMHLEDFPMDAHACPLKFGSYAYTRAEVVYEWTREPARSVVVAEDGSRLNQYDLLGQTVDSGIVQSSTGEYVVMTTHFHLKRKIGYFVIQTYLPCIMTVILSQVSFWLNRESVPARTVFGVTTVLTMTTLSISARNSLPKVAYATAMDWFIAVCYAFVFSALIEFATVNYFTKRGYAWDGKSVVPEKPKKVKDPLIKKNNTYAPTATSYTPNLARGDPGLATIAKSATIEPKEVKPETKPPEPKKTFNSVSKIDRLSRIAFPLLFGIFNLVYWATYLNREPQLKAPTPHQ
T2 sequence (P18507 whole entry): T1 sequence (P18507 whole entry)
T2 sequence (P28472 whole entry): T1 sequence (P28472 whole entry)

[6] = biological target: GABA-A receptor; alpha-1/beta-3/gamma-2 (Homo sapiens) (UniProt P14867+P18507+P28472); assay: Efficacy against recombinant human GABA-Aalpha1 plus beta-3-gamma-2 expressed in L(tk-) cells by whole cell patch clamp method; type: functional, cell-based; summary of the method: as §2
[7] = biological target: GABA-A receptor; alpha-5/beta-3/gamma-2 (Homo sapiens) (UniProt P18507+P28472+P31644); assay: Efficacy against recombinant human GABA-Aalpha5 plus beta-3-gamma-2 expressed in L(tk-) cells by whole cell patch clamp method relative to chlordiazepoxide; type: functional, cell-based; summary of the method: as §2
[8] = biological target: GABA-A receptor; alpha-3/beta-3/gamma-2 (Homo sapiens) (UniProt P18507+P28472+P34903); assay: Efficacy against recombinant human GABA-Aalpha3 plus beta-3-gamma-2 expressed in L(tk-) cells by whole cell patch clamp method relative to chlordiazepoxide; type: functional, cell-based; summary of the method: as §2
[9] = Stability in dog assessed as liver microsomal turnover; type: ADME, Canis lupus familiaris; conditions: liver microsomes, read-out: Stability; summary of the method: as §1

Row | metabolised [1] [%] | Efficacy [2] | metabolised [3] [%] | Ki [4] [nM] | Ki [5] [nM] | Efficacy [6] [%] | Efficacy [7] | Efficacy [8] | metabolised [9] [%] | SMILES
1 | < 5 | 0.43 | 6 | 2 | 0.5 | -0.8 | 0.4 | 0.7 |  | Fc1cnc(-c2cc(-c3ccc(F)c(-c4ncccc4F)c3)cnn2)c(F)c1
2 | 5 | 0.28 | 3 | 6.3 | 1.8 | -3 |  | 0.39 | 4 | Fc1cnc(-c2cc(-c3cnnc(-c4c(F)cncc4F)c3)ccc2F)c(F)c1
3 | 4 | 0.36 | 7 | 5 | 2.6 | -9 | 0.14 | 0.4 | 0 | Fc1cnc(-c2cc(-c3cnnc(-c4c(F)cc(F)cc4F)c3)ccc2F)c(F)c1
4 | 3 | 0.12 | 3 | 8.5 | 1.5 | -7 | 0.01 | 0.44 | 8 | Fc1cnc(-c2cc(-c3ccc(F)c(-c4ncc(F)cc4F)c3)cnn2)c(F)c1
